From ChEMBL document CHEMBL1145936, “Rational design of an indolebutanoic acid derivative as a novel aldose reductase inhibitor based on docking and 3D QSAR studies of phenethylamine derivatives” (J Med Chem, 2003)

target: Aldo-keto reductase family 1 member B1 (Sus scrofa, UniProt P80276); assay: Inhibition of pig kidney aldose reductase (ALR2)
Procedure, shortened: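 Enzyme prepared from pig kidney and assayed in vitro following a previously published method. Inhibition read spectrophotometrically at 340 nm; IC50 values reported. Tolrestat served as positive control.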

| SMILES | IC50 [µM] |
| --- | --- |
| O=C(O)CCC(=O)NCCc1ccc(Cl)cc1 | 99 |
| O=C(O)c1ccccc1C(=O)Nc1ccccc1 | 227 |
| O=C(O)c1ccccc1C(=O)n1ccc2ccccc21 | 30 |
| O=C(O)CCC(=O)NCCc1ccc(Br)cc1 | 94 |
| O=C(O)CCCC(=O)NCc1ccccc1 | 133 |
| O=C(NCCc1ccc(O)cc1)c1ccccc1 | 160 |
| COc1ccc2c(C(=S)N(C)CC(=O)O)cccc2c1C(F)(F)F [TOLRESTAT] | 16 |
| O=C(O)CCC(=O)NCCc1ccc(O)cc1 | 390 |
| O=C(O)/C=C/C(=O)NCCc1ccccc1 | 73 |
| O=C(O)/C=C/C(=O)n1ccc2ccccc21 | 37 |
| O=C(O)CCCC(=O)NCCc1ccc(Cl)cc1 | 154 |
| O=C(O)c1ccccc1C(=O)NCc1ccccc1 | 180 |
| O=C(O)c1ccccc1C(=O)NCCc1ccc(O)cc1 | 340 |
| O=C(O)c1ccccc1C(=O)NCCc1ccccc1 | 88 |
| COc1ccc(CCNC(=O)CCCC(=O)O)cc1 | 185 |
| CC(=O)NCCc1ccc(O)cc1 | 160 |
| O=C(O)CCC(=O)n1ccc2c(O)cccc21 | 7.4 |
| O=C(O)CCCC(=O)NCCc1ccccc1 | 104 |
| O=C(O)CCC(=O)N1CCc2ccccc21 | 102 |
| COc1ccc(CCNC(=O)/C=C/C(=O)O)cc1 | 155 |
| O=C(O)c1ccccc1C(=O)NCCc1ccc(Cl)cc1 | 203 |
| COc1ccc(CCNC(=O)CCC(=O)O)cc1 | 170 |
| O=C(O)CCCC(=O)NCCc1ccc(Br)cc1 | 110 |
| O=C(O)CCC(=O)NCc1ccccc1 | 141 |

| SMILES | IC50 [µM] |
| --- | --- |
| O=C(O)c1ccccc1C(=O)NCCc1ccc(Br)cc1 | 81 |
| COc1ccc(CCNC(=O)c2ccccc2C(=O)O)cc1 | 177 |
| O=C(O)CCC(=O)n1ccc2ccccc21 | 24 |
| O=C(O)/C=C/C(=O)NCc1ccccc1 | 150 |
| O=C(O)/C=C/C(=O)NCCc1ccc(Cl)cc1 | 112 |
| CCCCCCCCCC(=O)NCCc1ccc(O)cc1 | 110 |
| O=C(O)CCC(=O)NCCc1ccc(F)cc1 | 94 |
| COc1cc(C(=O)NCCc2ccc(O)cc2)cc(OC)c1OC | 100 |
| CCC(C)C(=O)NCCc1ccc(O)cc1 (stereo not drawn) | 1800 |
| CCCCCCCCCCCCCCCC(=O)NCCc1ccc(O)cc1 | 150 |
| O=C(O)CCC(=O)NCCc1ccccc1 | 78 |
| O=C(O)CCC(=O)Nc1ccccc1 | 192 |
| O=C(O)/C=C/C(=O)NCCc1ccc(F)cc1 | 75 |
| O=C(O)/C=C/C(=O)NCCc1ccc(Br)cc1 | 99 |
| O=C(O)c1ccccc1C(=O)NCCc1ccc(F)cc1 | 88 |
| O=C(O)CCCC(=O)Nc1ccccc1 | 440 |
| O=C(O)c1ccccc1C(=O)N1CCc2ccccc21 | 95 |
| O=C(O)/C=C/C(=O)Nc1ccccc1 | 182 |
| O=C(O)CCCC(=O)NCCc1ccc(F)cc1 | 76 |
| O=C(O)/C=C/C(=O)NCCc1ccc(O)cc1 | 80 |
| CCCCCCCC(=O)NCCc1ccc(O)cc1 | 120 |
| O=C(O)/C=C/C(=O)N1CCc2ccccc21 | 40 |
| CCCCC(=O)NCCc1ccc(O)cc1 | 130 |
| CCCCCCCCCCCC(=O)NCCc1ccc(O)cc1 | 110 |
